Results on 8 compounds are retold here after ChEMBL document CHEMBL3763129 (Bioorg Med Chem Lett, 2016).

Active and inactive are the calls of the source. The calls are words filed in the database; no cut-off is given here.

Data set [1] relates to BXPC-3. Briefly: Antiproliferative activity against human BxPC3 cells assessed as cell viability at 10 uM after 48 hrs by MTS assay. It is filed as functional, cell-based. On the technique in general: Formazan colour is commonly taken as a measure of viable cells.
The test system of data set [2] is ASPC1. The data set is described as follows: Antiproliferative activity against human AsPC1 cells assessed as cell viability at 10 uM after 48 hrs by MTS assay. It is filed as functional, cell-based.
Data set [3] deals with MIA PaCa-2. Briefly: Antiproliferative activity against human MIAPaCa2 cells assessed as cell viability at 0.01 to 10 uM after 48 and 72 hrs by MTS assay. The format is functional, cell-based.
Data set [4] concerns BXPC-3. Briefly: Antiproliferative activity against human BxPC3 cells assessed as cell viability at 0.01 to 10 uM after 48 and 72 hrs by MTS assay. It is filed as functional, cell-based.
In data set [5] the test system is ASPC1. Briefly: Antiproliferative activity against human AsPC1 cells assessed as cell viability at 0.01 to 10 uM after 48 and 72 hrs by MTS assay. The format is functional, cell-based.
The test system of data set [6] is MIA PaCa-2. The data set is described as follows: Antiproliferative activity against human MIAPaCa2 cells assessed as cell viability at 10 uM after 48 hrs by MTS assay. It is filed as functional, cell-based.
The nature of data set [7]: Cytotoxicity against human MCF10A cells assessed as cell viability at 0.01 to 10 uM after 48 and 72 hrs by MTS assay. The format is cell-based. As to conditions: mcf-10a.
A short description of data set [8]: Cytotoxicity against human MCF10A cells assessed as cell viability at 10 uM after 48 hrs by MTS assay. As to conditions: mcf-10a. It is filed as cell-based.
Data set [9] concerns the target Proto-oncogene tyrosine-protein kinase Src (Homo sapiens) (UniProt P12931). Briefly: Binding affinity to Src kinase SH2 domain (unknown origin) at 25 uM by STD-NMR spectroscopy. A digest of the protocol:
(§1)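 STD-NMR on recombinant SH2 (SUMO-fusion expressed in E. coli Rosetta2, Ni-purified, tag cleaved) in 100% D2O with trace DMSO-d6; 50 ms Gaussian saturation pulse, saturation and delay times 5.0 s, 16 scans with 720 averages; ligand/protein ratio 5:1 or 20:1 depending on compound.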

Data set [10] addresses T1, Calmodulin/Proto-oncogene tyrosine-protein kinase Src (Homo sapiens) (UniProt P12931+P0DP23). The data set is described as follows: Inhibition of human CaM/Src kinase SH2 domain interaction assessed as apparent association of CaM-Src kinase SH2 domain at 10 fold excess compound concentration by isothermal titration calorimetry. The format is protein assay. A digest of the protocol:
(§2)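 ITC at 27°C: SH2 (0.02mM) premixed with compound in DMSO in cell, titrated with CaM (0.2mM, DMSO matched), 20µl per injection, 300 s spacing; both proteins dialyzed overnight in 10mM Bis-Tris pH6.5, 50mM NaCl, 1mM CaCl2, 0.1mM TCEP; recombinant proteins from E. coli, SUMO tag removed.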
On the technique in general: Isothermal titration calorimetry measures the heat released or taken up as one component is titrated into another.

The target of data set [11] is Calmodulin-1 (Homo sapiens) (UniProt P0DP23). The data set is described as follows: Binding affinity to human calmodulin by isothermal titration calorimetry.
Data set [12] relates to MIA PaCa-2. Briefly: Cytotoxicity against human MIAPaCa2 cells at 1 to 50 uM after 8 days by calcein-AM staining based fluorescence analysis. The format is functional, cell-based. A digest of the protocol: (§3)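 3D microtumors: 10K MiaPaCa-2 cells in ice-cold HuBiogel (3 mg/ml), 2 mm beads polymerized 5 min at 37C, cultured up to 14 days in DMEM/10% FBS; compound 1–50 µM added every other day (final 5% FBS, 0.5% DMSO); media or DMSO controls; day 1, 7, 14 Calcein-AM (1.0µM) live imaging; proliferation by CellTiter Glo relative to DMSO; 6–8 beads/group.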

Data set [13] has as its system MIA PaCa-2. The data set is described as follows: Cytotoxicity against human MIAPaCa2 cells at 1 to 50 uM after 8 days by CellTiter Glo assay. It is filed as functional, cell-based. A digest of the protocol: as §3
(Cellular ATP, detected with luciferase, serves as a proxy for viable cell number.)

Data set [14] has as its target Proto-oncogene tyrosine-protein kinase Src (Homo sapiens) (UniProt P12931). Briefly: Binding affinity to Src kinase SH2 domain (unknown origin) at 100 uM by STD-NMR spectroscopy. In short, it runs like this:
as §1

The target in data set [15] is T1, Calmodulin/Proto-oncogene tyrosine-protein kinase Src (Homo sapiens). Briefly: Inhibition of human CaM/Src kinase SH2 domain interaction assessed as apparent association of CaM-Src kinase SH2 domain at 25 fold excess compound concentration by isothermal titration calorimetry. It is filed as protein assay. In short, it runs like this:
as §2

As to `O=C(Nc1ccc(C(=O)O)cc1)Nc1ccc(-c2nc(N3CCOCC3)nc(N3CCOCC3)n2)cc1`, the result with BXPC-3 [1], in the data set with ASPC1 [2], in the data set with MIA PaCa-2 [3], in the data set on BXPC-3 [4], in the data set with ASPC1 [5] and in the data set on MIA PaCa-2 [6] was Active. For the same compound, the outcome in [9] was Active. Also, the Activity result in [7] and in data set [8] was “Toxic” throughout. Further, the Ka in [10] was 2.49 ×10⁶ /M. Besides, the result in data set [11] was inactive.
For `Cc1nc2ccccn2c1-c1csc(Nc2ccc(C(=O)O)cc2)n1`, the outcome in the data set with BXPC-3 [1], with ASPC1 [2] and in the data set on MIA PaCa-2 [6] was Active. The Activity result in data set [8] is given as “Toxic”. Further, the result in [11] was inactive.
With `Cc1ccc(Cc2cnc(NC(=O)c3ccc(-n4ccnc4)cc3)s2)cc1`, the outcome with BXPC-3 [1], in the data set on ASPC1 [2] and in the data set on MIA PaCa-2 [6] was Active.
As to `COc1ccc(-c2n[nH]c(NC(=O)c3cccc(S(=O)(=O)N4CCc5ccccc54)c3)n2)cc1`, the result in the data set on BXPC-3 [1], in the data set with ASPC1 [2] and in the data set on MIA PaCa-2 [6] was Active. The Activity result in data set [8] is on record as “Toxic”.
On to `CC/C(=C(\c1ccccc1)c1ccc(OCCN(C)C)cc1)c1ccccc1`, for which the result in the data set with BXPC-3 [1], with ASPC1 [2] and in the data set with MIA PaCa-2 [6] was Active.
In the case of `O=C1COc2ccc(C(=O)/C=C/c3cc(F)cc4c3OCOC4)cc2N1`, the result in the data set on MIA PaCa-2 [12], with BXPC-3 [1], with ASPC1 [2], in the data set on MIA PaCa-2 [13] and in the data set with MIA PaCa-2 [6] was Active. The Activity result in [8] is “Toxic”. Further, the outcome in data set [11] was inactive.
`N#Cc1ccc(Cc2cnc(NC(=O)CCc3ccc4c(c3)OCO4)s2)cc1`: the outcome with BXPC-3 [1], in the data set with ASPC1 [2] and with MIA PaCa-2 [6] was Active. Moreover, the Activity entry in data set [8] is on record as “Toxic”.
Consider `OC[C@@H]1O[C@H](n2cnc3c(NCc4ccco4)ncnc32)[C@H](O)[C@@H]1O`, for which the outcome (in [14]; in the data set on BXPC-3 [1]; with ASPC1 [2]; with MIA PaCa-2 [3]; in the data set on BXPC-3 [4]; with ASPC1 [5]) was Active. The result in the data set with MIA PaCa-2 [6] was Active. In addition, the Ka in data set [15] was determined as 2.03 ×10⁶ /M. The Activity entry in data set [7] and in data set [8] was “Toxic” throughout. Further, the result in data set [11] was inactive.
